For 1 molecule, Activity and inhibition in vivo results are on record in ChEMBL document CHEMBL4732196, “Structural optimization towards promising β-methyl-4-acrylamido quinoline derivatives as PI3K/mTOR dual inhibitors for anti-cancer therapy: The in vitro and in vivo biological evaluation” (Eur J Med Chem, 2021).

In assay [1] the target is Cyclin-dependent kinase 19 (Homo sapiens) (UniProt Q9BWU1). The assay can be described thus: Inhibition of human partial length CDK11 (M1 to N360 residues) expressed in bacterial system assessed as residual activity at 10 uM by kinome scan method relative to control. The procedure, abridged:
(§1)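 KINOMEscan binding assay, test compound at 10 μM against a 52-kinase panel. % Ctrl = (compound signal − positive control signal)/(negative control signal − positive control signal) × 100, with DMSO as negative control (100%) and a positive control (0%).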

For assay [2], the target named is Serine/threonine-protein kinase Nek10 (Homo sapiens) (UniProt Q6ZWH5). Briefly: Inhibition of human partial length NEK10 (L488 to R809 residues) expressed in mammalian expression system assessed as residual activity at 10 uM by kinome scan method relative to control. The procedure, abridged: as §1
Assay [3] relates to U-87 MG. Briefly: Antitumour activity against human U87MG cells xenografted in ICR nude mouse assessed as tumour growth inhibition at 30 mg/kg, po every other day for 24 days relative to control. Format: functional, U-87MG ATCC. As to conditions: 576 h, time 24 day, read-out: TGI. The procedure, abridged: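 Male ICR nude mice inoculated subcutaneously with 5 × 10⁶ U87MG cells. Once tumours reached about 200 mm³, mice were randomised and dosed by oral gavage every other day for 24 days. Tumour volume (length × width² × 0.5) and body weight recorded every 4 days. Inhibition = 100 × {1 − [(final − initial volume) treated]/[(final − initial volume) vehicle]}.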

Chain of Cyclin-dependent kinase 19 (Homo sapiens) (Q9BWU1 whole entry, the tested form may be a part): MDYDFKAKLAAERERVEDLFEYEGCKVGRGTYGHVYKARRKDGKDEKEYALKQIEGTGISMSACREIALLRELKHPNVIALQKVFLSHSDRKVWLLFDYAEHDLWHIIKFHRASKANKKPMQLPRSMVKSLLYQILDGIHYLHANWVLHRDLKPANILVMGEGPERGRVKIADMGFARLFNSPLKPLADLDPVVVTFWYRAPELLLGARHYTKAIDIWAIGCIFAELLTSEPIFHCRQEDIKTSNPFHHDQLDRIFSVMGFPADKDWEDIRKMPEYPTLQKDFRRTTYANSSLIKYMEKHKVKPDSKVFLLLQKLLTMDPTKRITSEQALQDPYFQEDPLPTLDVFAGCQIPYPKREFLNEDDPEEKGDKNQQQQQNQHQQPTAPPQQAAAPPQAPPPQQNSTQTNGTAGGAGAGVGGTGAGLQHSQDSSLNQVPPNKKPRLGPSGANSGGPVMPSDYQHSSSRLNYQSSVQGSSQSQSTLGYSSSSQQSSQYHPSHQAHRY
Chain of Serine/threonine-protein kinase Nek10 (Homo sapiens) (Q6ZWH5 whole entry, the tested form may be a part): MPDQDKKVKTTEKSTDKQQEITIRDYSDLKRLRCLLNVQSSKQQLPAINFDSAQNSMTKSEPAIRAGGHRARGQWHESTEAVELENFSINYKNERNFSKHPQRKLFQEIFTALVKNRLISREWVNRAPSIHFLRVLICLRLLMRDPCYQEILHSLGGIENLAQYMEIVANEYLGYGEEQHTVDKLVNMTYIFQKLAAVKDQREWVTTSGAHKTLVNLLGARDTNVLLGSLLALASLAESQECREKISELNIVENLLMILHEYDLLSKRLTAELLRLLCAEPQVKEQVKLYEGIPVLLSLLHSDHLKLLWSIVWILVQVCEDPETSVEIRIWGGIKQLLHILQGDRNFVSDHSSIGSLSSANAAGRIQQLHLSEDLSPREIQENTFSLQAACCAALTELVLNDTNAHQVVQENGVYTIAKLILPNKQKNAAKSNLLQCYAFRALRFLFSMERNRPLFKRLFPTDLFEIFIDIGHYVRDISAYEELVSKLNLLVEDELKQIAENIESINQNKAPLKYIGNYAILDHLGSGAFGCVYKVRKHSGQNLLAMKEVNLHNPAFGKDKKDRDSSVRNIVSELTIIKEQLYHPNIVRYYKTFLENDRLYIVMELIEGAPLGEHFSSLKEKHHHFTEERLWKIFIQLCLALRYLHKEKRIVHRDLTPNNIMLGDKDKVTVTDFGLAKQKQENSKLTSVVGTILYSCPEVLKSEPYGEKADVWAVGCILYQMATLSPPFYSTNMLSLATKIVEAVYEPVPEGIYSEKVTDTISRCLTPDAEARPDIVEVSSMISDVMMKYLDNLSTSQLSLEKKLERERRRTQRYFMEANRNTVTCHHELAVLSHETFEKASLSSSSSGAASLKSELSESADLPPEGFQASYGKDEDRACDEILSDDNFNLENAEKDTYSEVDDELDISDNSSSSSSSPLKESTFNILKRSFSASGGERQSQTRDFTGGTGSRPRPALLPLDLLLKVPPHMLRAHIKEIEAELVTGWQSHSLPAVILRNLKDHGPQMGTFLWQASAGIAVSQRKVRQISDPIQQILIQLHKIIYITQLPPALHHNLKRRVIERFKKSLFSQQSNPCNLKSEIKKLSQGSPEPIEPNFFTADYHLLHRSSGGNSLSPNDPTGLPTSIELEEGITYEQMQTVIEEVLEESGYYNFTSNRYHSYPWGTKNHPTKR

Consider `COc1ncc(-c2ccc3nccc(/C(C)=C/C(=O)N4CCN(C)CC4)c3c2)cc1NS(=O)(=O)c1ccc(F)cc1F`, for which the Activity was determined as 95% in assay [1] and 61% in assay [2]. In assay [3], the inhibition in vivo at 30 mg/kg worked out at 93.5%.
